STAT1 act: STAT1 signaling activation | NIH 3T3 STAT1-luciferase reporter, IFN-gamma, luminescence; 100% = IFN-gamma alone, no compound | activation (% of control), % at 5.5 µM | 2.6% of 200,000 active;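 active = activation above the screen-wide mean activation plus 3 SD, cut at about 130% in these data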
STAT3 act: increases IL-6 driven STAT3 reporter signal; AID 871; U3A cells, IL-6 STAT3-luciferase reporter, luminescence; 100% = signal with IL-6 EC80 alone; activation (% of control), % at 5.6 µM; 0.91% of 190,000 active;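 active = activation above the screen-wide mean of compound activation plus 3 SD, cut at about 130% in these data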
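Test system: STAT3-luciferase reporter U3A cells; Detection: reporter luminescence signal; Times: 1 h compound pre-exposure, 6 h IL-6 stimulation, 37 °C; Benchmarks: IL-6-only high control; Also added: IL-6 stimulus at 33 ng/mL final.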
STAT1 inh: inhibitors of IFN-gamma induced STAT1 signaling; NIH 3T3 STAT1-luciferase reporter, luminescence; inhibition, % at 5.5 µM; 0.35% of 200,000 active; AID 920;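 active = inhibition above a set limit, the mean inhibition across all tested compounds plus 3 SD, cut at about 34% in these data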
HSV augment: HSV replication enhancement; 0.005% of 220,000 active; HSV replication augmentation in cells, fold increase; maximum fold increase; in the data active = maximum fold increase above about 1.5; tested in PC3 cells
Cl transport mod: modulates chloride dependent transport by human KCC2 | Q9H2X9 | KCC2 cells, thallium flux FluoZin-2 fluorescence | B-score of Tl+ flux slope (higher = more flux/activation; lower = inhibition) at 10 µM | 2.2% of 190,000 active | AID 1456;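 active = thallium flux slope and its plate-corrected score both differing from the plate sample mean at a set confidence after two filtering rounds, in either direction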;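 note: slope of fluorescence scaled to starting intensity during 10 to 20 s after thallium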
Target sequence (Q9H2X9 whole entry, looked up): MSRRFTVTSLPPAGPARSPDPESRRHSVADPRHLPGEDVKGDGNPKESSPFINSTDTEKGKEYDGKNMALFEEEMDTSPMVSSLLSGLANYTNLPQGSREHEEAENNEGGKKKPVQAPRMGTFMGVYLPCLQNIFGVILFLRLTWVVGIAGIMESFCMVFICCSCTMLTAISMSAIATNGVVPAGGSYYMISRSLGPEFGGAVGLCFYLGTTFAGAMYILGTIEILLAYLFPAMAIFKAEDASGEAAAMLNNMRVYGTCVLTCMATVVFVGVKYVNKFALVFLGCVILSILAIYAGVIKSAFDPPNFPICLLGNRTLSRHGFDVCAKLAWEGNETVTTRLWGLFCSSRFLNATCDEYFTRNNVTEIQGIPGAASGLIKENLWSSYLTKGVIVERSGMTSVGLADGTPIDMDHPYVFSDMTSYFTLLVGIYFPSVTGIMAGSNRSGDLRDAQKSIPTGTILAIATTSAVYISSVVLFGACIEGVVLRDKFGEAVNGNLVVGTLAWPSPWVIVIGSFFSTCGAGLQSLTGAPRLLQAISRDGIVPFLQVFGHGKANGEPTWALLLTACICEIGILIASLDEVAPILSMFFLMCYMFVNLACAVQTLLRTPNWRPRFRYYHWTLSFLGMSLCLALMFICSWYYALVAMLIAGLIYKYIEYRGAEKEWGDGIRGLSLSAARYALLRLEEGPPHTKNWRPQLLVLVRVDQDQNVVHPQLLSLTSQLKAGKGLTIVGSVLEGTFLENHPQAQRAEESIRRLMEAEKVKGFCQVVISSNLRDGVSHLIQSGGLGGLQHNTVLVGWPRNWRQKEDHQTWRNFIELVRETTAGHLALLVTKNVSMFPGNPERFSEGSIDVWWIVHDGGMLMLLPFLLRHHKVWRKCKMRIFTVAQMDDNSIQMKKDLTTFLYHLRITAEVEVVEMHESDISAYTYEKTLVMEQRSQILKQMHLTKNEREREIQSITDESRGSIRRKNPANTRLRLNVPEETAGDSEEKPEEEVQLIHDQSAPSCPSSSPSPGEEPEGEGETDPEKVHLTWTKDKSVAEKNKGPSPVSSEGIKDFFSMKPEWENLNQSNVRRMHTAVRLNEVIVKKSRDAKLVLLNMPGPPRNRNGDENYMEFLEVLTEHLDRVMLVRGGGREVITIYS
STAT3 inh: inhibitors of IL-6 induced STAT3 signaling | U3A cells, IL-6 STAT3-luciferase reporter, luminescence; host cell line lacks STAT1 | inhibition, % at 5.5 µM | 0.89% of 190,000 active | AID 862;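 active = inhibition above the mean inhibition across all screened compounds plus 3 SD, cut at about 44% in these data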
STAT1 activ conf: STAT1 activation, confirmation assay; shares compounds with STAT1 act; NIH 3T3 STAT1-luciferase reporter, IFN-gamma potentiation, luminescence; 100% = IFN-gamma EC80 alone, no compound; activation (% of control), % at 5.7 µM; 97% of 1,200 active; AID 1262;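 active = activation above a set limit carried over from the earlier primary STAT1 screen, cut at about 140% in these data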
NFkB act: NF-kappaB activation in STAT1 activator counter-screen; 43% of 1,200 active; activation (% of control), % at 5.7 µM; AID 1306; HEK293T NF-kB luciferase reporter, TNF-alpha stimulated, luminescence; 100% = TNF-alpha with vehicle only; shares compounds with STAT1 act;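 active = activation above the mean of solvent-only control wells plus 3 SD, set per campaign, cut at about 130% in these data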;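 note: TNF-alpha given at a submaximal dose yielding about 80% of full reporter signal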
STAT3 act 2: activates human STAT3, counter-screen to STAT1 activators | U3A cells STAT3-luciferase reporter, IL-6, luminescence; cells lack STAT1; 100 = IL-6 alone, no compound effect | activation (% of control), % at 5.7 µM | AID 1316 | 46% of 1,200 active | shares compounds with STAT1 act;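 active = activation above the solvent-only control well mean plus 3 SD, set per plate batch, cut at about 110% in these data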;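 note: higher means more STAT3 reporter activation so hits are non-selective activators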
Each line names hits and unclear results; the compound was inactive in the other large screens (follow-up assays come after a bar, where shown). Most compounds without a hit are left out; they make up all but 5.5% or so of the library.

CN(C)c1nnc(-c2ccc(Cl)cc2)o1	none
CC(=O)NNS(=O)(=O)c1ccc(-c2cc(C(F)(F)F)n(C)n2)s1	none (no result: STAT1 act, STAT3 act, STAT1 inh, STAT3 inh)
Cn1c(SCc2ccccn2)nnc1-c1cnccn1	none
Cc1nn(-c2nnc(NC3CCCCC3)nn2)c(C)c1Br	STAT1 act 164 | STAT1 activ conf 185 | NFkB act inactive | STAT3 act 2 122
NC(=O)c1cc2ccncc2c2ccccc12	none (no result: STAT1 act, STAT3 act, STAT1 inh, STAT3 inh)
CC1=NN(c2ccccc2)C(=O)/C1=C/c1c(O)n(-c2ccc(F)cc2)[nH]c1=O	STAT1 act 153 | STAT1 activ conf 177 | NFkB act inactive | STAT3 act 2 132
Cc1ccccc1NC(=O)C(=O)NCc1ccccn1	none (no result: Cl transport mod)
Cc1nn(C(=O)c2cccs2)c(N)c1-c1ccccc1	STAT1 act 162 | STAT1 activ conf 183 | NFkB act 137 | STAT3 act 2 inactive
Fc1ccccc1OCCSc1nnnn1-c1ccccc1	STAT1 act 161 | STAT1 activ conf 219 | NFkB act inactive | STAT3 act 2 115
COCCCn1c(SCC(=O)N2CCc3ccccc32)nnc1-c1ccco1	none
Cc1c(CCOC(=O)c2cc([N+](=O)[O-])cc([N+](=O)[O-])c2)sc[n+]1CC(=O)c1ccc(Br)cc1	none
CSc1sc(C(=O)NN)c2c1C1(CCC2)SCCS1	none (no result: STAT1 act, STAT3 act, STAT1 inh, STAT3 inh)
CC(=O)c1sc(Nc2nc3cc4c(cc3s2)OCO4)nc1C	STAT1 act 174 | STAT1 activ conf 190 | NFkB act 142 | STAT3 act 2 inactive
Cc1ccc(/C=C/C(=O)Nc2ccccc2C(N)=O)cc1	STAT1 act 152 | STAT1 activ conf 180 | NFkB act inactive | STAT3 act 2 inactive
CCCNC(=S)N1CCC(NC(=O)Nc2ccc(C)cc2)CC1	none
O=C(CCCc1ccccc1)Nc1ccc2c(c1)OCCO2	STAT1 act 151.1 | STAT1 activ conf 162.4 | NFkB act inactive | STAT3 act 2 118.7
N/C(=N\OC(=O)COc1ccc(Br)cc1Cl)c1ccncc1	STAT1 act 178 (no result: HSV augment) | STAT1 activ conf 193 | NFkB act 144 | STAT3 act 2 118
O=C(O)/C=C\C(=O)Nc1ccccc1C#Cc1ccc(Br)cc1	STAT1 act 159 | STAT1 activ conf 131 | NFkB act inactive | STAT3 act 2 inactive
CS(=O)(=O)N1CCN(c2ccc(NC(=O)c3ccc([N+](=O)[O-])o3)cc2)CC1	STAT1 act 160 | STAT1 activ conf inactive | NFkB act inactive | STAT3 act 2 inactive
COc1ccc(Nc2oc(-c3cccs3)nc2C#N)cc1	STAT1 act 151 | STAT1 activ conf 160 | NFkB act inactive | STAT3 act 2 inactive
O=C(c1ccc(F)cc1)c1cnc(Nc2ccccc2)s1	STAT1 act 153 | STAT1 activ conf 203 | NFkB act 135 | STAT3 act 2 124
O=C(COC(=O)c1ccccc1NC(=O)c1ccco1)NC1CCS(=O)(=O)C1 (centres undefined)	none
CCCNC(=O)COC(=O)c1ccccc1OCc1ccc(Cl)cc1	none (no result: Cl transport mod)
O=C(Nc1cccc(S(=O)(=O)c2cccc(NC(=O)C3CC3)c2)c1)C1CC1	none (no result: Cl transport mod)
O=C(N/N=C/c1cccc(O)c1)c1csc2ccccc12	none
O/N=C/c1ccc(OCc2ccccc2F)c(Cl)c1	STAT1 act 156 | STAT1 activ conf 202 | NFkB act inactive | STAT3 act 2 127
O=C(Nc1nc2c(s1)CCCC2)c1ccc(Br)s1	STAT1 act 165.9 | STAT1 activ conf 256.3 | NFkB act 138.3 | STAT3 act 2 inactive
COc1ccc(NC(=S)Nc2ccc3nccnc3c2)cc1	STAT1 act 153 | STAT1 activ conf 141 | NFkB act inactive | STAT3 act 2 inactive
Cc1cc(NC(=O)Nc2ccccc2F)ccc1Br	STAT1 act 181 | STAT1 activ conf 232 | NFkB act 141 | STAT3 act 2 112
NC(=O)c1ccccc1NC(=O)/C=C/C(=O)O	none
O=C(COc1ccccc1)Nc1cccc(-c2nc3cc4ccccc4cc3[nH]2)c1	STAT1 act 175 | STAT1 activ conf 277 | NFkB act 146 | STAT3 act 2 121
O=Nc1ccc(NOC(=O)c2ccccc2)cc1	none
O=C(COc1ccc(Cl)cc1[N+](=O)[O-])NC1CCCCC1	STAT1 act 160 | STAT1 activ conf 167 | NFkB act inactive | STAT3 act 2 111
O=C(/C=C\Nc1ccc(Br)cc1)c1cccnc1	STAT1 act 162 | STAT1 activ conf 198 | NFkB act inactive | STAT3 act 2 inactive
CN(NS(=O)(=O)c1ccc(Cl)cc1)c1ncc(C(F)(F)F)cc1Cl	none
CC(=O)c1ccc(NC(=O)c2ccc(NC(=O)CCS(=O)(=O)c3cccs3)cc2)cc1	STAT1 act 157 | STAT1 activ conf 169 | NFkB act inactive | STAT3 act 2 113
COc1ccc(N/C=C/C(=O)c2ccc(OC)c(OC)c2)cc1	none (no result: STAT1 act, STAT3 act, STAT1 inh, STAT3 inh)
O=C(CCNS(=O)(=O)c1cccs1)NC1CCN(Cc2ccccc2)CC1	none
CCc1ccc(/C=C2\CN(CC)Cc3c2nc2ccccc2c3C(=O)O)cc1	HSV augment inconclusive
O=C(/C=C/c1ccco1)Nc1ccc(N2CCCC2)cc1	STAT1 act 158 | STAT1 activ conf 187 | NFkB act 139 | STAT3 act 2 113
CC(C)(C)N1C(=O)c2ccc(C(=O)Nc3nccs3)cc2C1=O	STAT1 act 154 | STAT1 activ conf 174 | NFkB act inactive | STAT3 act 2 117
CC(/C=N/Nc1nc2ccccc2[nH]1)=C\c1ccccc1	STAT1 act 192 | STAT1 activ conf 246 | NFkB act 139 | STAT3 act 2 114
O=C(Nc1nc2ccc(F)cc2s1)c1cccs1	STAT1 act 159 | STAT1 activ conf 246 | NFkB act inactive | STAT3 act 2 inactive
O=C(Nc1cccc(S(=O)(=O)Nc2ccc(Cl)cc2)c1)c1ccc[n+]([O-])c1	none (no result: STAT1 act, STAT3 act, STAT1 inh, STAT3 inh)
O=C(c1ccccn1)N1N=C2/C(=C/c3ccc(F)cc3)CCCC2C1c1ccc(F)cc1 (centres undefined)	none
CSc1ccc(/C=N/NC(=O)c2sccc2C)cc1	STAT1 act 192 | STAT1 activ conf 249 | NFkB act inactive | STAT3 act 2 inactive
CCOC(=O)c1cnc(Nc2nc3ccccc3o2)nc1CN1CCN(c2ccccc2)CC1	none (no result: HSV augment)
CCC(=O)Nc1ccc(-c2csc(C)n2)cc1	none
CCCCOC(=O)Cn1c(=O)c2c(nc(Br)n2Cc2ccccc2)n(C)c1=O	none

Source: PubChem BioAssay
